Assay results taken from ChEMBL document CHEMBL1132698, “3-(Piperazinylpropyl)indoles: selective, orally bioavailable h5-HT1D receptor agonists as potential antimigraine agents” (J Med Chem, 1999).

Columns and labels:
[1] = biological target: 5-hydroxytryptamine receptor 1B (Homo sapiens, UniProt P28222); assay: Displacement of [3H]5-HT binding from cloned human 5-hydroxytryptamine 1B receptor stably expressed in CHO cells.; type: cell-based
[2] = biological target: T1, 5-hydroxytryptamine receptor 1D (Homo sapiens, UniProt P28221); assay: Displacement of [3H]5-HT binding to the cloned human 5-hydroxytryptamine 1D receptor stably expressed in CHO cells; type: cell-based
T1 sequence (P28221 whole entry): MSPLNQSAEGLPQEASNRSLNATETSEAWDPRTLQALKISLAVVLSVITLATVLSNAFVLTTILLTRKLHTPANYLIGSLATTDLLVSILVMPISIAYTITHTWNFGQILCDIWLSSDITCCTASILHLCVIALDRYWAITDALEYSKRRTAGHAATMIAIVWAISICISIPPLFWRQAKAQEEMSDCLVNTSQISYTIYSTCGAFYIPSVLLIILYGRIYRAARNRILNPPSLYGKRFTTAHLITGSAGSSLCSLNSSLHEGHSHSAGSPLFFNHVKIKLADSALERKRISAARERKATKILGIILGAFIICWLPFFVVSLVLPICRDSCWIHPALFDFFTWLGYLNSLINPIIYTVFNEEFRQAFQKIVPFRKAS
Method in brief: (§1)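 Membranes from CHO cells stably expressing human 5-HT1D receptor were washed, pre-incubated 10 min at 37 °C, then assayed at 0.2 mg protein/mL in 50 mM Tris-HCl pH 7.7 with 4 mM CaCl2, 0.01 mM pargyline and 0.1% ascorbate. […] Filtration and counting followed; IC50 came from nonlinear regression; ≥3 experiments, geometric means.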

[3] = biological target: T1, 5-hydroxytryptamine receptor 1D; assay: Stimulation of [35S]GTP-gamma-S, binding in CHO cells expressing the human 5-hydroxytryptamine 1D receptor.; type: functional, cell-based
Method in brief: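 Membranes from CHO cells stably expressing human 5-HT1D were used at 40 μg protein/mL in HEPES 20 mM, NaCl 100 mM, MgCl2 10 mM, pargyline, ascorbate, pH 7.4. They were preincubated with 100 μM GDP plus compound for 20 min at 30 °C, then 15 min on ice. 100 pM [35S]GTPγS was added for 30 min at 30 °C, followed by filtration and counting. EC50 and Emax (relative to 5-HT maximum) came from nonlinear regression.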

[4] = biological target: T1, 5-hydroxytryptamine receptor 1D; assay: Relative efficacy in stimulation of [35S]GTP-gamma-S, binding in CHO cells compared to 5-HT; type: functional, cell-based
[5] = biological target: T1, 5-hydroxytryptamine receptor 1D; assay: Displacement of [3H]5-HT from human 5-hydroxytryptamine 1D receptor expressed in CHO cells; type: cell-based; method in brief: as §1
[6] = biological target: T1, 5-hydroxytryptamine receptor 1D; assay: Displacement of [3H]5-HT binding from human 5-hydroxytryptamine 1D receptor expressed in CHO cells; type: cell-based
[7] = biological target: T1, 5-hydroxytryptamine receptor 1D; assay: Stimulation of [35S]GTP-gamma-S, binding in CHO cells expressing the 5-hydroxytryptamine 1D receptor; type: functional, cell-based

5-hydroxytryptamine receptor 1B, sequence (P28222 whole entry): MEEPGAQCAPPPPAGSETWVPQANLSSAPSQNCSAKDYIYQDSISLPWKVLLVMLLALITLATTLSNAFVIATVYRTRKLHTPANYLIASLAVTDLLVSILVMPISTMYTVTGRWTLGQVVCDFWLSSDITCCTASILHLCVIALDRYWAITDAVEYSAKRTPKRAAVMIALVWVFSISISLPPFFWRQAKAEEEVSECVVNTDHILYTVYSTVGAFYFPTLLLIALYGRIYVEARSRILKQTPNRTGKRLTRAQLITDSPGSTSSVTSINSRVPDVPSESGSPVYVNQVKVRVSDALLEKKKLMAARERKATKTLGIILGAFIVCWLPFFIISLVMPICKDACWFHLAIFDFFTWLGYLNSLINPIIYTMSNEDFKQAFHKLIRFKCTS

| Structure (SMILES) | IC50 [1] [nM] | IC50 [2] [nM] | EC50 [3] [nM] | Relative efficacy [4] [%] | IC50 [5] [nM] | IC50 [6] [nM] | EC50 [7] [nM] |
| --- | --- | --- | --- | --- | --- | --- | --- |
| c1ccc(CCCN2CCN(CCCc3c[nH]c4ccc(-n5cnnc5)cc34)CC2)cc1 | 85 | 4.9 | 4 | 68 | – | – | – |
| Cc1noc(-c2ccc(CCN3CCN(CCCc4c[nH]c5ccc(-n6cnnc6)cc45)CC3)cc2)n1 | 46 | 6.9 | – | – | – | – | – |
| c1cc(CN2CCN(CCCc3c[nH]c4ccc(-n5cnnc5)cc34)CC2)co1 | 27 | – | 0.3 | 70 | 1.1 | – | – |
| CC(=O)Nc1ccc(CN2CCN(CCCc3c[nH]c4ccc(-n5cnnc5)cc34)CC2)cc1 | 56 | 2.5 | 6.1 | 78 | – | – | – |
| c1coc(CN2CCN(CCCc3c[nH]c4ccc(-n5cnnc5)cc34)CC2)c1 | 18 | 0.4 | 0.5 | 66 | – | – | – |
| c1ccc(CNC[C@@H]2CCN(CCc3c[nH]c4ccc(-n5cnnc5)cc34)C2)cc1 | 37 | – | – | 102 | – | 0.6 | – |
| Fc1ccc(CCN2CCN(CCCc3c[nH]c4ccc(-n5cnnc5)cc34)CC2)cc1 | – | – | – | 81 | – | – | – |
| CN1CCN(CCCc2c[nH]c3ccc(-n4cnnc4)cc23)CC1 | 309 | 33 | – | 95 | – | – | 54 |
| S=C1CN(CCCc2c[nH]c3ccc(-n4cnnc4)cc23)CCN1Cc1ccccc1 | 18 | 0.8 | 2.3 | 97 | – | – | – |
| NC(=O)C(c1ccccc1)N1CCN(CCCc2c[nH]c3ccc(-n4cnnc4)cc23)CC1 (stereo in doubt; 6q) [listing 1 of 2 here] | – | – | – | 61 | – | – | – |
| Fc1ccc(CCN2CCN(CCCc3c[nH]c4ccc(-n5cnnc5)cc34)CC2)cc1F | 83 | 0.9 | 0.7 | 91 | – | – | – |
| FC(F)(F)c1ccc(CN2CCN(CCCc3c[nH]c4ccc(-n5cnnc5)cc34)CC2)cc1 | 282 | – | – | 82 | – | 5.2 | 11 |
| c1cc2[nH]cc(CCCN3CCNCC3)c2cc1-n1cnnc1 | 145 | 31 | – | – | – | – | – |
| c1ccc(N2CCN(CCCc3c[nH]c4ccc(-n5cnnc5)cc34)CC2)cc1 | 13 | 1.4 | – | – | – | – | – |
| O=C1CN(CCCc2c[nH]c3ccc(-n4cnnc4)cc23)CCN1Cc1ccccc1 | 282 | 6.6 | 7.5 | 85 | – | – | – |
| c1cc2[nH]cc(CCN3CCCC3)c2cc1-n1cnnc1 | – | – | – | 120 | – | – | – |
| CC(=O)Nc1cccc(CN2CCN(CCCc3c[nH]c4ccc(-n5cnnc5)cc34)CC2)c1 | 2.4 | 0.2 | 0.2 | 70 | – | – | – |
| Fc1ccc(CN2CCN(CCCc3c[nH]c4ccc(-n5cnnc5)cc34)CC2)cc1 | 20 | 0.1 | 0.3 | 77 | – | – | – |
| CN(C)CCc1c[nH]c2ccc(-n3cnnc3)cc12 | – | – | – | 115 | – | – | – |
| OCC(c1ccccc1)N1CCN(CCCc2c[nH]c3ccc(-n4cnnc4)cc23)CC1 (stereo not drawn) | 9.5 | 0.7 | 0.3 | 74 | – | – | – |
| Clc1ccc(CN2CCN(CCCc3c[nH]c4ccc(-n5cnnc5)cc34)CC2)cc1 | 59 | 0.5 | 1.2 | 63 | – | – | – |
| c1cc2[nH]cc(CCCN3CCOCC3)c2cc1-n1cnnc1 | 7.4 | 8.8 | – | – | – | – | – |
| O=C1CN(Cc2ccccc2)CCN1CCCc1c[nH]c2ccc(-n3cnnc3)cc12 | 3900 | 173 | – | – | – | – | – |

| Structure (SMILES) | IC50 [1] [nM] | IC50 [2] [nM] | EC50 [3] [nM] | Relative efficacy [4] [%] | IC50 [5] [nM] | IC50 [6] [nM] | EC50 [7] [nM] |
| --- | --- | --- | --- | --- | --- | --- | --- |
| c1cncc(CCN2CCN(CCCc3c[nH]c4ccc(-n5cnnc5)cc34)CC2)c1 | 93 | 4.9 | 7.8 | 69 | – | – | – |
| NC(=O)C(c1ccccc1)N1CCN(CCCc2c[nH]c3ccc(-n4cnnc4)cc23)CC1 (stereo in doubt; 6q) [listing 2 of 2 here] | 55 | – | – | – | – | 2.3 | 3.8 |
| N#Cc1ccc(CN2CCN(CCCc3c[nH]c4ccc(-n5cnnc5)cc34)CC2)cc1 | 130 | 0.7 | 1.1 | 71 | – | – | – |
| O=C1CN(CCCc2c[nH]c3ccc(-n4cnnc4)cc23)CCN1CCc1ccccc1 | 78 | 5.2 | – | – | – | – | – |
| c1cnc(N2CCN(CCCc3c[nH]c4ccc(-n5cnnc5)cc34)CC2)nc1 | 0.5 | 0.6 | 0.6 | 59 | – | – | – |
| CN1CCN(CCCCc2c[nH]c3ccc(-n4cnnc4)cc23)CC1 | 5100 | 210 | – | – | – | – | – |
| c1cc(CN2CCN(CCCc3c[nH]c4ccc(-n5cnnc5)cc34)CC2)ccn1 | 23 | 0.6 | 1 | 66 | – | – | – |
| CN1CCN(CCc2c[nH]c3ccc(-n4cnnc4)cc23)CC1 | 304 | 134 | – | 61 | – | – | 105 |
| c1cncc(CN2CCN(CCCc3c[nH]c4ccc(-n5cnnc5)cc34)CC2)c1 | 22 | 0.3 | 0.3 | 69 | – | – | – |
| CC(CN1CCN(CCCc2c[nH]c3ccc(-n4cnnc4)cc23)CC1)c1ccccc1 (stereo not drawn) | 45 | 0.8 | 0.3 | 94 | – | – | – |
| NC(=O)C(c1ccccc1)N1CCN(CCCc2c[nH]c3ccc(-n4cnnc4)cc23)CC1 (stereo in doubt; 6p) [listing 1 of 2 here] | – | – | – | 77 | – | – | – |
| CNCC(c1ccccc1)N1CCN(CCCc2c[nH]c3ccc(-n4cnnc4)cc23)CC1 (stereo not drawn) | 17 | 0.9 | 1.7 | 103 | – | – | – |
| Fc1cccc(CCN2CCN(CCCc3c[nH]c4ccc(-n5cnnc5)cc34)CC2)c1 | 72 | 0.5 | 1 | 88 | – | – | – |
| c1ccc(CCN2CCN(CCCc3c[nH]c4ccc(-n5cnnc5)cc34)CC2)cc1 | – | – | 1.7 | 73 | – | – | – |
| CN(C)C(=O)C(c1ccccc1)N1CCN(CCCc2c[nH]c3ccc(-n4cnnc4)cc23)CC1 (stereo not drawn) | 102 | 1 | 0.8 | 68 | – | – | – |
| NC(=O)C(c1ccccc1)N1CCN(CCCc2c[nH]c3ccc(-n4cnnc4)cc23)CC1 (stereo in doubt; 6p) [listing 2 of 2 here] | 13 | 0.2 | 0.2 | – | – | – | – |
| c1ccc(CN2CCN(CCCc3c[nH]c4ccc(-n5cnnc5)cc34)CC2)nc1 | 18 | 0.4 | 0.3 | 67 | – | – | – |
| c1ccc(CN2CCN(CCCc3c[nH]c4ccc(-n5cnnc5)cc34)CC2)cc1 | 11 | 0.1 | 0.2 | 57 | – | – | – |
| Fc1ccccc1CCN1CCN(CCCc2c[nH]c3ccc(-n4cnnc4)cc23)CC1 | 98 | 0.5 | 1.4 | 80 | – | – | – |
| c1c[nH]c(CN2CCN(CCCc3c[nH]c4ccc(-n5cnnc5)cc34)CC2)n1 | 36 | 1.6 | 2 | 68 | – | – | – |
| CC(=O)Nc1ccc(CCN2CCN(CCCc3c[nH]c4ccc(-n5cnnc5)cc34)CC2)cc1 | 260 | – | 1.8 | 85 | – | – | – |
| CC(c1ccccc1)N1CCN(CCCc2c[nH]c3ccc(-n4cnnc4)cc23)CC1 (stereo not drawn) | 13 | 1 | – | – | – | – | – |
